Hits are enriched below; roughly 4.6% of the tested compounds scored in any of these assays.
GPR7 antag: human neuropeptides B/W receptor 1 antagonism. P48145. GPR7-expressing cells, fluorescence antagonist assay. inhibition, % at 4.4 µM. 290,000 compounds, 1.1% hits. AID 1861; in the data active = inhibition above about 16%, passing the limit was not always enough;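 also: cells stimulated with the agonist NPW; 0% = agonist with vehicle and 100% = vehicle without agonist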
Target sequence (P48145 whole entry, looked up): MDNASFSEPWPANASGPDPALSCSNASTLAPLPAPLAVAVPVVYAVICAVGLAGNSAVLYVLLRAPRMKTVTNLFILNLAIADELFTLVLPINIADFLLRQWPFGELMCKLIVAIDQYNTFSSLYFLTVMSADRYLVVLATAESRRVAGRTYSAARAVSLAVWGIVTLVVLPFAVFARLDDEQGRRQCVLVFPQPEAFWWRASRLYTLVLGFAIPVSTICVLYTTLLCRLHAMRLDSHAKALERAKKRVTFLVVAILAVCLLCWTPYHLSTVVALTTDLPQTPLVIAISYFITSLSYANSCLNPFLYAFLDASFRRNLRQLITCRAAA
OX1R antag-1: antagonists of human orexin 1 receptor (OX1R) | O43613 | OX1R-expressing cells, FRET antagonist read-out | inhibition, % at 6.6 µM | 330,000 compounds, 1.8% hits; in the data active = inhibition mostly above about 38%, no sharp cut-off; inactive = mostly below about 40%;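 also: 0% = agonist challenge alone and 100% = reference antagonist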
TAAR1 agonist: human TAAR1 agonism. activation, % at 3 µM. Q96RJ0. CHO RD-HGA16 TAAR1, Fluo-8 calcium fluorescence; vehicle wells 0%, saturating PEA agonist 100%. 360,000 compounds, 0.99% hits;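 active = activation above the mean activation of all test compounds in the run plus 3 SD, cut at about 38% in these data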
Target sequence (Q96RJ0 whole entry, looked up): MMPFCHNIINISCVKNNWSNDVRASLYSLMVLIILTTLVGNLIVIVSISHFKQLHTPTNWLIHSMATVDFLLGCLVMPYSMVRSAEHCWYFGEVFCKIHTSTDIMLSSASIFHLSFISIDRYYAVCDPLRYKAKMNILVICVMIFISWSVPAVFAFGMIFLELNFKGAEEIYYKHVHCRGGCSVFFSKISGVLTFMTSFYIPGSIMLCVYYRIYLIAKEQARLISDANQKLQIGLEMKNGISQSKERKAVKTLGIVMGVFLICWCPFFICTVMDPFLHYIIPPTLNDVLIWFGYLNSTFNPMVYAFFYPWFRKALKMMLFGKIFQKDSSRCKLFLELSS
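Test system: RD-HGA16 (CHO) cells co-expressing Gα16 and hTAAR1; dosing: one-point dosing at 3 µM (nominal); timing: 17-24 h seeding, 75 min 37 °C dye, 30 min RT; signal: kinetic Fluo-8 calcium fluorescence; read-out basis: % activation relative to PEA EC100 response; controls: DMSO and PEA EC100; replicates: n 1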
OX1R antag-2: human HCRTR1 antagonism; O43613; CHO/OX1R cells, Fluo-8 calcium fluorescence, orexin A; inhibition, % at 5 µM; 330,000 compounds, 0.43% hits; AID 434989;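 active = inhibition above its plate's threshold, mean inhibition of all tested compounds on the plate plus 3 SD, cut at about 37% in these data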;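 also: 0% = orexin A challenge wells and 100% = SB-334867-A antagonist wells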
TAAR1 antagonist: human TAAR1 antagonism; 360,000 compounds, 1.5% hits; CHO RD-HGA16 TAAR1, Fluo-8 calcium fluorescence, antagonist; inhibition, % at 3 µM; Q96RJ0;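 active = inhibition above a per-plate cutoff, the mean inhibition of test compounds on that plate plus 3 SD, cut at about 49% in these data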;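 also: 0% = DMSO plus EC80 beta-PEA response and 100% = DMSO alone without agonist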
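Test system: hTAAR1-expressing CHO RD-HGA16 cells, Gα16-coupled; Probe or stimulus: EC80 β-phenethylamine stimulus; Compound dosing: single nominal final test compound concentration of 3 µM; Timing: 140 s kinetic read after compound, 140 s after agonist; Signal: Fluo-8 calcium-sensitive fluorescence; Measure: % inhibition of agonist calcium response; Controls: DMSO and EC80 PEA controls.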
CHO parental Ca: counter-screen: ATP calcium response change in parental CHO cells; AID 463079; 330,000 compounds, 0.63% hits; inhibition, % at 5.6 µM; parental CHO-K1, ATP-induced calcium, Fluo-8 fluorescence;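 active = inhibition above that plate's mean sample inhibition plus 3 SD, cut at about 26% in these data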;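 also: 0% = ATP-challenged DMSO wells and 100% = DMSO wells without ATP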
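Assay system: untransfected parental CHO cell line. Also added: ATP agonist challenge. Dosing: one dose, 5.6 µM nominal. Measured by: Fluo-8 fluorescence. Read-out: % inhibition. Benchmarks: ATP wells versus no-ATP DMSO wells. Repeats: no replicates.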
Starred values were filed as active, the others as inactive; . = no result given.

SMILES	GPR7 antag	OX1R antag-1	TAAR1 agonist	OX1R antag-2	TAAR1 antagonist	CHO parental Ca
Cc1ccc(Nc2nc(NCCO)nc3c2cnn3C)cc1Cl	4	25	38*	-37	4	-16
COc1ccc(CC(=O)Nc2ccc(S(=O)(=O)N(C)C3CCN(C)CC3)cc2)cc1	.	9	8	-8	6	-5
CCOC(=O)N1CCN(c2nc(-c3cccc(OC)c3)cc(C(F)(F)F)n2)CC1	-4	17	12	-38	2	-9
COc1cc(C)ccc1S(=O)(=O)NC(=O)C1(C)CCN1C(=O)C1(c2ccc(Cl)cc2)CCC1 (stereo unspecified)	.	.	3	.	-2	.
Cc1cc(NC(=O)Cc2ccccc2)c2ccccc2n1	-1	48	7	35	4	33*
O=C(Nc1ccc(S(=O)(=O)N2CCCC2)cc1)c1ccc([N+](=O)[O-])o1	.	34*	.	-6	.	-4
COC(=O)N/N=C/c1cn(CCOc2ccc(OC)cc2)c2ccccc12	1	6	1	-7	50*	-6
CC(C(=O)NC1CCCC1)n1c(-c2ccccn2)nc2ccccc21 (stereo unspecified)	.	.	2	.	-17	.
NC(=O)c1ccc(C(=O)c2ccc([N+](=O)[O-])cc2)cc1	-3	70*	3	-4	-7	-11
Cc1ccc([N+](=O)[O-])cc1NC(=O)C(Sc1ccccc1)c1ccccc1 (stereo unspecified)	-2	24	2	11	52*	2
CCc1nc(N2CCN(C(=O)c3ccco3)CC2)c2oc3ccccc3c2n1	7	51*	9	-10	20	-25
COc1cccc(C=C(C(C)=O)C(=O)c2ccccc2)c1	.	.	-1	.	-8	.
COc1ccc(CC(=O)N(C)c2ccccc2)cc1S(=O)(=O)N1CCOCC1	.	.	2	.	4	.
CC1CC(C)CN(C(=O)COC(=O)COc2ccc(C#N)cc2)C1 (stereo unspecified)	.	6	14	-18	2	-4
c1ccc(-c2nc(NC3CCCC3)c3ccccc3n2)cc1	0	49*	6	-44	11	-21
Brc1ccc(CN2CCN(c3ncc(Cc4ccccc4)cn3)CC2)cc1	.	.	3	.	-24	.
CCc1ccc([C@@H]2C[C@H]3[C@@H](CN2S(=O)(=O)c2ccc(C)cc2)C(=O)C[C@@H](c2cccc(Cl)c2)N3S(=O)(=O)c2ccc(C)cc2)cc1	.	.	2	.	-9	.
O=C(CC1CCCC1)NNC(=O)c1ccc(Br)cc1	.	4	2	-9	3	-3
COc1ccc(-c2cn3cc(C)ccc3n2)cc1Br	7	45	4	-13	-10	-21
CSCCC(NC(=O)c1ccccc1Cl)C(=O)Nc1ccncc1 (stereo unspecified)	.	.	1	.	-5	.
Cc1cc(N2CCN(C(=O)OC(C)(C)C)C[C@@H]2C)ccc1N1C[C@@H](C)O[C@@H](C)C1	.	.	-2	.	-21	.
Cc1cc(C)cc(NC(=O)c2ccc(Cn3nc(C)c(Cl)c3C)o2)c1	16	15	29	8	54*	-8
CC1(C)CC(=O)C(CSC(=O)c2ccccc2)C(=O)C1	.	.	5	.	-21	.
COC(=O)C1=C(C)N(Cc2ccccc2C(F)(F)F)C(=NCc2ccc(OC)cc2)NC1c1ccccc1C(F)(F)F (stereo unspecified)	.	.	-1	.	-18	.
COc1cccc(CNC(=O)[C@H]2CCCN2C(=O)C2CCCN2C(=O)c2ccc(OC)c(F)c2)c1 (stereo partly specified)	.	.	0	.	3	.
SMILES	GPR7 antag	OX1R antag-1	TAAR1 agonist	OX1R antag-2	TAAR1 antagonist	CHO parental Ca
Cc1ccnc(SCCn2c(N3CCN(c4ccccc4)CC3)nc3c2c(=O)[nH]c(=O)n3C)n1	9	21	12	-24	51*	-14
CCN(c1ccccc1)S(=O)(=O)c1ccc(C(=O)Nc2ccncc2)cc1	.	26	9	4	0	7
Cc1ccc(S(=O)(=O)N(C)c2ccc(C(=O)N(CC(C)C)C3CCS(=O)(=O)C3)cc2)cc1 (stereo unspecified)	.	13	0	-15	3	-11
CCN(CC)c1ccc(S(=O)(=O)N2CCOCC2)cc1NC(=O)COC(=O)/C=C/c1ccco1	.	.	10	.	54*	.
CN1CCN(c2ccccc2NC(=O)c2ccc([N+](=O)[O-])o2)CC1	16	71*	.	-23	.	-18
Cc1ccc(C(C)(C)C)cc1S(=O)(=O)Nc1cccc(C(=O)N2CCN(c3ccccn3)CC2)c1	.	.	15	.	61*	.
CC(C)c1nnc(NC(=O)C2c3ccccc3Oc3ccccc32)s1	4	2	42*	-12	-2	-9
O=C1C(=O)N(CCN2CCOCC2)C(c2ccccn2)/C1=C(/O)c1ccc(F)cc1 (stereo unspecified)	9	43*	10	-6	13	-4
CC(C)(CC(=O)N1CCN(c2ccc(Cl)cc2)CC1)CC1=NS(=O)(=O)c2ccccc2N1	-12	48	34	46	64*	75*
CCCn1c(SCC(=O)Nc2ccc3c(c2)OCCO3)nnc1-c1ccco1	-10	16	12	-38	-11	-23
COc1ccc(CCNC(=O)c2ccc(Cl)c(S(=O)(=O)N3CCCCCC3)c2)cc1	.	15	15	46*	44	27*
CC(C)c1ccc(NC(=O)CCNS(=O)(=O)c2cccc3nsnc23)cc1	-9	14	7	-4	13	-9
CC(=O)c1c(C)n([O-])c2ccc(C)cc2[n+]1=O	-2	41*	2	2	-19	-4
O=C(Nc1ccc(Cl)c(Cl)c1)OCc1cccnc1	8	75*	14	40	4	76*
O=C(Nc1ccc(NC(=O)c2ccco2)cc1)c1ccco1	3	21	2	-2	-14	-1
CC(=O)Nc1cccc(-c2ccnc3c2CC(C)(C(=O)NCc2ccc(N(C)C)cc2)O3)c1 (stereo unspecified)	.	.	1	.	-23	.
O=C(Nc1cccc2cccnc12)c1ccc2c(c1)OCCO2	-6	67*	3	11	7	-10
COc1cc(NC(=O)c2ccc(-c3ccc(F)c(F)c3)c3ccoc23)cc(OC)c1OC	.	.	-1	.	16	.
O=C(NNc1ccnc2cc(Cl)ccc12)C1CCCCC1	-8	43	1	31	-6	35*
O=C(NCCNC(=O)c1ccc(-c2cc(Cl)ccc2Cl)o1)c1cnccn1	.	.	43*	.	45	.
Clc1ccc(COn2c(-c3ccccc3)nc3ccccc32)cc1	-10	54*	6	-5	19	-8
Cc1cc(C)n2nc(/C(C#N)=C/c3ccccn3)c(C#N)c2n1	-6	28	2	-9	4	43*

Screens as filed in PubChem.
